# Screening data: PubChem, several laboratories
# HSF-1 act = increases HSF-1 driven luciferase reporter signal | NIH3T3-HGL HSF-1 luciferase reporter, MG132, 8 h; 100% = twice DMSO control signal | activation, % at 9 µM | actives 1.7% (n = 300,000) | AID 504408;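 active = mean replicate activation of at least 50% with a set share of replicates each reaching 50%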;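 note: 0% = median of the neutral control wells and 100% = twice that signal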
# Lipid droplet = modulators of hepatic lipid droplet formation | AML12 mouse hepatocytes, oleate lipid droplets, BODIPY imaging | inhibition, % at 6.5 µM | actives 0.4% (n = 240,000) | AID 1656;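 active = lipid droplet intensity inhibited by at least 50%, with more than 500 cells counted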
#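 Assay system: AML12 hepatocytes (mouse) / Also added: 100 µM oleic acid challenge / Times: overnight treatment with compound plus oleate / Detection: high-content imaging of BODIPY-stained droplets and DAPI nuclei / Evaluation: % inhibition of lipid droplet signal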
# PHOSPHO1 inh = PHOSPHO1 (human) inhibition; recombinant PHOSPHO1, absorbance phosphatase assay; inhibition, % at 13.3 µM; actives 1.1% (n = 290,000); Q8TCT1; in the data active = inhibition above about 60%
# Target sequence (Q8TCT1 whole entry, looked up): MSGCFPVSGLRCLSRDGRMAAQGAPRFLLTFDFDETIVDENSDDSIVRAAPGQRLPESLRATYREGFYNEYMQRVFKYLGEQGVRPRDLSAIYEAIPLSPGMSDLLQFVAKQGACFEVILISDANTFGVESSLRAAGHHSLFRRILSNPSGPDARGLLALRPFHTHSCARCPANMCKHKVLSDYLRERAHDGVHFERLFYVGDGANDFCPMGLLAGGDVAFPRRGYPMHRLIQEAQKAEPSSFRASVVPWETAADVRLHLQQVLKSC
# CHT PAM = human CHT allosteric activation. Q9GZV3. CHT-expressing cells, membrane potential dye, choline EC20; hits give high values; LV-AA mutant CHT in HEK293 cells. B-score at 10 µM. actives 0.49% (n = 310,000). AID 488977;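 active = initial fluorescence not abnormally high and integrated response B-score, plate-corrected, over 3 SD above library mean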
# HSF1 inh = HSF1 inhibition | activity change, negative = inhibition, % at 7.5 µM (by protocol) | NIH3T3-HGL HSE-luciferase, MG132-induced, luminescence 8 h; hits give low values | actives 0.77% (n = 300,000);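 active = more than half of replicate wells show activity change below -50%, luminescence cut by over half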;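 note: luciferase reports HSF-1 transcriptional activity via heat shock element; 0% = median of DMSO wells and -100% = zero luminescence signal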
# CHT inh = inhibits the human high affinity choline transporter. Q9GZV3. CHT-expressing cells, membrane potential dye, choline response; hits give low values. B-score at 10 µM. actives 0.86% (n = 310,000);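 active = B-score over 3 SD under the library average, and starting fluorescence ratio not unusually high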;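 note: choline stimulus applied at its EC90 after an EC20 pre-addition; B-score computed on integrated fluorescence ratio after choline addition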
# Lipid drop inh = confirmation of inhibitors of hepatic lipid droplet formation | AID 463183 | inhibition, % at 5.2 µM | AML12 mouse hepatocytes, BODIPY lipid droplet imaging; droplets induced with 100 µM oleic acid | actives 65% (n = 870) | shares compounds with Lipid droplet;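 active = inhibition of lipid droplet metric at least 50%, with more than 300 cells in each of four replicates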;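 note: plate controls were DMSO with oleic acid for no effect and 5 µM Triacsin-C for full effect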
# AML12 tox img = counter-screen for cytotoxicity in AML12 mouse hepatocytes; shares compounds with Lipid droplet; DAPI nuclear morphology cytotoxicity imaging; hits give high values; cells fed 100 µM oleate overnight; z-score at 5 µM; actives 3% (n = 870); AID 463200; in the data active = z-score above about 6.3;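 note: compound exposure lasted overnight at 37 °C before fixation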
# AML12 tox ATP = confirmation of cytotoxicity in AML12 mouse hepatocytes | shares compounds with Lipid droplet | AML12 mouse hepatocyte viability, ATP luminescence; cells loaded with 100 µM oleic acid | AID 463219 | cytotoxicity, % at 50 µM | 530 tested, under 10 active;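 active = cytotoxicity above 50% in each of four replicates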;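 note: compound exposure lasted overnight at 37 °C before the ATP read; 0% = DMSO-treated cells and 100% = wells with no cells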
# Active calls of the source: *; i = inactive; . = no result given. Only some compounds are listed: those with a hit (about 4.9% of all), similar ones and a draw of the others.
SMILES,HSF-1 act,Lipid droplet,PHOSPHO1 inh,CHT PAM,HSF1 inh,CHT inh,Lipid drop inh,AML12 tox img,AML12 tox ATP
Cc1ccc(NC(=O)CSc2nc3ccccc3nc2N2CCCC2)cc1,5.0,70.2*,4.7,i,13.4,i,103.7*,0.861,3.7
O=C(Cc1cccc2ccccc12)Nc1c(F)cccc1F,17.4,55.0*,7.1,i,-1.6,i,82.3*,-0.754,8.5
C=C(C)C(=O)N1CC2(CC(c3cccc(NC(=O)/C=C\C=C/C)c3)=NO2)C[C@H]1C(N)=O (stereo not given in full),.,54.0*,35.3,i,0.0,i,33.9,-0.383,.
CCc1ccc(NC(=O)CSc2nc3ccccc3nc2N2CCCC2)cc1,13.4,73.7*,20.2,i,1.1,i,101.3*,0.979,1.4
CC(C)c1ccc(NC(=O)CSc2nc3ccccc3nc2N2CCCC2)cc1,-14.2,69.5*,15.1,i,-4.9,i,104.7*,0.323,6.3
O=C(NCCN1CCOCC1)c1ccccc1N1C(=O)[C@@H]2Cc3c([nH]c4ccccc34)C(c3ccc(F)cc3)N2C1=O (stereo not given in full),2.1,.,44.7,i,-4.6,i,.,.,.
CCOc1ccc(-n2c(SCC(=O)Nc3ccc(CC)cc3)nc3n[nH]c(C)c3c2=N)cc1,-45.3,51.0*,-5.3,i,-46.2,i,3.5,-0.827,.
C/C(=N/n1cnnc1)c1cccnc1,-12.6,5.3,-8.4,i,-8.1,i,.,.,.
CCOC(=O)N1C(=O)[C@@](c2ccc(Cl)cc2)(C(C)C)N1C(=O)OCC,9.1,4.6,-88.3,i,5.6,i,.,.,.
C[N+](C)(CC#Cc1ccccc1)CC(=O)c1ccccc1,-7.8,-4.0,-17.4,i,4.1,i,.,.,.
CCOc1ccc(C(C)=O)cc1Cn1c(=O)oc2ccccc21,30.0,-45.8,46.3,i,7.1,i,.,.,.
Cc1cc2nnc(SCC(=O)N(C)C3CCS(=O)(=O)C3)n2c2ccccc12 (stereo not given),8.7,-3.2,32.1,i,-2.9,i,.,.,.
COc1ccc(-c2ncc3ccccn23)cc1OC,26.1,.,35.1,i,8.2,i,.,.,.
COc1ccc(CCNC(=O)[C@H](C)N2C(=O)N3CCc4c([nH]c5ccccc45)[C@@]3(C)C2=O)cc1OC,22.3,86.6*,-18.0,i,11.8,i,102.3*,-1.57,20.2
COCOc1ccc(C=O)cc1OCOC,-13.0,.,.,i,-1.3,i,.,.,.
CCOc1cc(Br)c(CC(=O)NC2CCCCCC2)cc1OCC,2.1,115.7*,27.9,i,11.0,i,107.8*,0.0162,9.2
COc1cc(/C=C\C(=O)OCn2nnc3ccccc3c2=O)cc(OC)c1OC,-4.1,56.9*,-2.4,i,10.9,i,25.1,-0.603,.
CC(C)C[C@H](NC(=O)N1CCn2c1nc1ccccc12)C(=O)NCc1ccco1,-7.1,-2.1,18.4,i,2.0,i,.,.,.
Cc1ccc(NC(=O)N2CCC(C(=O)c3ccc(F)cc3)CC2)cc1,-26.6,82.6*,31.0,i,-15.3,i,95.5*,0.0524,4.9
FC(F)Oc1ccc(-c2csc(NNC3=NCCCCC3)n2)cc1,4.3,94.9*,60.9*,i,4.7,i,114.6*,0.878,25.1
Oc1ccccc1CNc1cnc2ccccc2c1,22.0,-2.3,8.7,i,23.2,i,.,.,.
COc1cccc(CNn2cnnc2)c1O,8.3,22.6,9.5,i,-3.5,i,.,.,.
Nc1ccc2nc(Cc3ccccc3)[nH]c2c1,-19.2,54.1*,39.6,i,-19.5,i,-10.9,0.198,.
Cc1nc2cc(NC(=O)N3CCN(c4ccccn4)CC3)ccc2o1,35.5,3.5,-17.0,i,1.9,i,.,.,.
COc1ccc(OC)c(/C=C/C(=O)N(C)CC(=O)Nc2ccc(C)cc2)c1,-14.5,59.0*,-9.3,i,-6.2,i,77.3*,0.19,7.6
SMILES,HSF-1 act,Lipid droplet,PHOSPHO1 inh,CHT PAM,HSF1 inh,CHT inh,Lipid drop inh,AML12 tox img,AML12 tox ATP
O=C(CN(CC1CCCO1)S(=O)(=O)c1ccc(S(=O)(=O)NC2CC2)cc1)Nc1ccccc1 (stereo not given),115.2*,95.0*,-6.9,i,61.2,i,107.2*,-0.0732,18.1
CC(C)(C)c1ccc(-c2csc(NNC3=NCCCCC3)n2)cc1,6.3,59.7*,45.0,i,5.9,i,99.8*,-0.647,12.3
Cc1ccccc1NC(=O)CSc1nnc(C2CC2)n1CC1CCCO1 (stereo not given),-6.9,-1.1,23.9,i,-4.3,i,.,.,.
COc1ccc(CCNC(=O)c2ccc(CNc3nc(=S)[nH]c4ccccc34)cc2)cc1OC,-0.7,51.8*,-111.5,i,5.5,i,101.3*,-0.263,13.8
Cc1cc(NS(=O)(=O)c2ccc(NC(=O)C(C)Oc3ccc(Cl)cc3)cc2)no1 (stereo not given),4.4,.,-28.6,i,-0.2,i,.,.,.
Cc1cccn2c(=O)c3cc(C(=O)NCC4CCCO4)c(=N)n(C4CCCC4)c3nc12 (stereo not given),0.9,-9.2,43.3,i,-7.2,i,.,.,.
COC(=O)c1cn(NC(=O)Cc2cccc(C(F)(F)F)c2)c(=O)c2ccccc12,13.5,17.7,-23.0,i,0.9,i,.,.,.
CC(Sc1nnc(Nc2ccccc2)s1)C(=O)Nc1nc(-c2ccccc2)cs1 (stereo not given),27.6,54.1*,8.3,i,25.5,i,95.8*,-0.705,11.8
COc1cccc(N=CC=C2OC(C)(C)C(C)(C)O2)c1,28.9,65.8*,15.2,i,8.4,i,12.1,-0.369,.
COc1ccc(OCCOCCN2CCc3ccccc3C2)cc1,-6.9,.,-25.8,i,-2.6,i,.,.,.
CC1CCN(C(=O)C2CCN(CC(C)c3ccccc3)CC2)CC1 (stereo not given),28.2,15.1,9.8,i,2.3,i,.,.,.
O=C(Nc1ccccc1)C1=C[C@@H](C2CCCCC2)C[C@@H](OCc2ccc(CO)cc2)O1,-47.2,53.4*,51.7,i,-30.7,i,64.8*,-0.343,8.2
O=C(O)CCCNS(=O)(=O)c1ccc2c(c1)OCCCO2,0.4,4.0,9.1,i,-3.0,i,.,.,.
CC1=C(Nc2ccc(C(=O)O)cc2)C(=O)c2ccccc2C1=O,23.5,-3.8,25.7,i,11.1,i,.,.,.
